A selection: hits, their analogues and other compounds. The true share with any hit is near 3.5%.
FN deposit inh: inhibitors of fibronectin matrix deposition, primary screen, AH1F cells, Alexa488-fibronectin fluorescence, plate reader; AH1F fibroblasts, overnight; inhibition, % at 12.6 µM; 0.086% of 350,000 active; AID 743247, 2014;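 active means mean inhibition across replicates of 30% or more, regardless of how many single replicates reach that level; inconclusive means mean under 30% yet at least half of replicates reach 30%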;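 further: positive control wells lacked labelled fibronectin entirely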
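Assay system: AH1F fibroblasts / Quantity: 10000 cells per well / Medium: DMEM plus 2% serum, read in PBS / Reagent: labelled fibronectin 24 nM / Dosing: single dose, pinned / Times: 1 h cell attachment, overnight exposure to compound and label / Signal: fluorescence, ex 485 nm, em 525 nm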
rRNA inh HTS: reduced GFP signal of wild-type E. coli, primary screen, bacterial rRNA inhibitor project, GFP/RFP fluorescence, OD600, single point; E. coli WT GFP vs humanized-ribosome RFP mutants, 24 h; hits give low values; DMSO median 0, no signal -100; GFP signal change (wild-type ribosome), % (no concentration beside the values); 1.6% of 350,000 active; AID 720706, 2013;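 active means significant combined selectivity score with lowered wild-type GFP, culture density cut under 30%, mutant RFP and density less affected; inactive means any of these conditions unmet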
PGC1a acetyl inh: inhibitors of PGC1a acetylation signal, primary screen, cell-based, U2OS, AlphaScreen, inhibitor mode; inhibition, % at 15.6 µM; AlphaScreen anti-acetyl-lysine; with virally co-expressed GCN5 acetyltransferase; AID 651687, 2012; 0.17% of 350,000 active;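 active means every replicate shows inhibition of at least 40%; inconclusive means mean inhibition at least 40% but some replicate below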;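 further: 0% = neutral control wells and 100% = positive control wells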
DENV2 CPE rescue: inhibitors of DENV2 cytopathic effect, primary screen, cell-based, plate reader, single concentration | DENV2-infected cells, cytopathic effect rescue | CPE inhibition, % at 9.99 µM | 1.7% of 350,000 active | AID 651640, 2012; in the data active means CPE inhibition above about 20%, passing the limit was not always enough; inconclusive means no clear call, values can overlap the other calls; tested in BHK-21 cells;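 further: 0% = median of neutral control wells and 100% = median of positive control wells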
PglD DTNB: C. jejuni PglD acetyltransferase inhibitors, primary screen, biochemical, DTNB colorimetric, single point. AID 602405, 2012. purified PglD enzyme, DTNB colorimetric CoA detection. UDP-N-acetylbacillosamine N-acetyltransferase PglD (Campylobacter jejuni). 0.098% of 360,000 active. inhibition, % at 12.5 µM; in the data active means inhibition above about 16%, passing the limit was not always enough; inconclusive means no clear call, values can overlap the other calls
Env fusion inh: inhibitors of HIV-1 Env-driven cell-cell fusion, primary screen, HeLa-JRFL effector, CEM21 target cells, luciferase | inhibition, % at 12.3 µM | 1.1% of 360,000 active;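 active means mean replicate inhibition score of at least 50 and every replicate individually at or above 50; inconclusive means only one of the two criteria met; inactive means mean below 50 and not all replicates reaching 50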;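 further: 0% = plate neutral controls and 100% = maraviroc near 300 nM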
Active calls of the source: *; ? = inconclusive; . = no result shown; ! = repeats disagree; [ ] = remark or other dose.

SMILES	FN deposit inh	rRNA inh HTS	PGC1a acetyl inh	DENV2 CPE rescue	PglD DTNB	Env fusion inh
COCC(=O)N1CC2(CN(C(C)=O)C2)c2c([nH]c3cc(OC)ccc23)[C@@H]1CO	.	5	-9	20*	.	.
CCOc1ncccc1C(=O)OCC(=O)N1CCN(S(=O)(=O)c2ccc(Cl)cc2)CC1	0	.	3	.	3	-21
Cc1ccc(NC(=O)COC(=O)c2cc(Cl)ccc2[N+](=O)[O-])c(C)c1	30*	.	.	3	.	2
COc1cc2c(cc1OC)CN(C(=O)CCOc1ccccc1C)CC2	8	-16	-22	44*	-2	18
COc1cccc(NC2=C(C#N)C(=O)NC(c3cccc(OC)c3O)S2)c1 (stereo not given)	-3	0	-8	-1	0	-2
CCCNC(=O)N[C@H]1CC[C@@H](CCn2cc(-c3cccc(F)c3)nn2)O[C@H]1CO	-13	-4	-7	56*	5	-17[16.7 µM]
OCCCn1c(CCNc2nc(-c3ccc(F)cc3)cs2)nc2cc(C(F)(F)F)ccc21	5	-10	-5	0	1	72*
O=C(C[C@@H]1CC[C@@H]2[C@H](COC[C@@H](O)CN2S(=O)(=O)c2ccccc2)O1)NCCN1CCCCC1	-3	4	-1	2	-2	6[16.7 µM]
O=C(C1CCCCC1)N1CC2(C1)[C@H](c1ccccc1)[C@@H](CO)N2Cc1nccs1	7	0	4	10	.	.
O=C(CCN1CCCCC1)N[C@@H]1CC[C@H](CCNS(=O)(=O)c2ccc(F)cc2)O[C@H]1CO	.	1	2	-1	2	1[16.7 µM]
CO[C@@H]1CN(C)C(=O)c2ccc(NS(=O)(=O)c3ccc(-c4ccccc4)cc3)cc2OC[C@H](C)NC[C@@H]1C	-13	1	-4	-4	0	.
O=C(Nc1nc(-c2ccccc2)cs1)c1ccccc1F	-5	-20*	.	-4	2	-40
Cc1noc(C)c1S(=O)(=O)N(C)C[C@H]1OCCCC[C@@H](C)Oc2ccc(NS(=O)(=O)c3ccc(Cl)cc3)cc2C(=O)N([C@@H](C)CO)C[C@@H]1C	.	-2	-14	31*	-2	7[16.7 µM]
CCOC(=O)CSc1nc(CC)nc2ccccc12	.	0	.	-3	.	.
O=C(Nc1ccnn1C1CCN(CC(O)CO)CC1)C1CCCC1 (stereo not given)	.	1	-3	71*	-5	15
C[C@@H]1CN([C@H](C)CO)S(=O)(=O)c2ccc(-c3cccc(F)c3)cc2O[C@@H]1CN(C)S(=O)(=O)c1ccccc1	.	2	-2	-1	2	107*[16.7 µM]
Cc1ccc(S(=O)(=O)Nc2ccc3c(c2)C(=O)N([C@H](C)CO)C[C@@H](C)[C@H](CN(C)Cc2ccccc2)OCCCC[C@@H](C)O3)cc1	-6	-1	-17	-11	1	-9[16.7 µM]
Cc1noc(C)c1NC(=O)N(C)C[C@@H]1Oc2c(NC(=O)Nc3ccc(F)cc3)cccc2C(=O)N([C@H](C)CO)C[C@H]1C	.	3	-13	7	-3	5[16.7 µM]
C[C@@H]1CCCCO[C@H](CN(C)C)[C@H](C)CN([C@@H](C)CO)C(=O)c2cc(NS(=O)(=O)c3cccs3)ccc2O1	-8	3	0	-4	0	5[16.7 µM]
N#C[C@@H]1[C@@H](c2ccc(C#CC3CCCCC3)cc2)[C@H](CO)N1C(=O)Nc1ccc(F)cc1	-1	-2	.	-9	.	.
COC(=O)c1ccc(-n2nnnc2SC)cc1	2	.	-5	.	7	-81
C[C@H](CO)N1C[C@H](C)[C@@H](CN(C)Cc2ccccc2)Oc2ccc(NC(=O)CCN3CCOCC3)cc2C1=O	.	7	.	14	-1	4[16.7 µM]
COc1ccc2c3c(n(C)c2c1)[C@@H](CO)N(C(=O)C1CCOCC1)CC31CN(C(=O)C2CC2)C1	-8	0	.	-1	.	.
O=C(c1ccco1)n1nc(NCc2ccccc2)nc1NCc1ccccc1	.	.	-2	.	-4	.
Cc1noc(/C=C/N(C)C)c1S(=O)(=O)N1CCCC(C(=O)NC2CCCCC2)C1 (stereo not given)	5	-5	-13	0	-3	.
C=CCn1c(SCC(=O)Nc2nc(C)cs2)nnc1C(NC(=O)c1ccccc1)C(C)C (stereo not given)	-6	.	2	.	-8	112*
O=C(Cc1ccc(Nc2nc3ccc(Br)cc3[nH]2)cc1)NCCc1cccs1	-2	-14	.	14	3	61*
CO[C@H]1CN(C)C(=O)c2cc(NC(=O)Nc3ccccc3)ccc2OC[C@H](C)N(C(C)=O)C[C@H]1C	11	-2	-12	66*	1	-4[16.7 µM]
Cc1noc(C)c1S(=O)(=O)Nc1ccc2c(c1)C(=O)N([C@@H](C)CO)C[C@@H](C)[C@H](CN(C)Cc1ccc(Oc3ccccc3)cc1)O2	.	2	2	-2	0	.
O=C(CC1CC1)Nc1ccc2c(c1)[C@@H]1C[C@H](CC(=O)NC3CCCC3)O[C@@H](CO)[C@@H]1O2	-7	4	7	29*!	-1	21

Screening data deposited in PubChem BioAssay by Broad Institute.
